From PubChem
Hits are enriched below; roughly 2.5% of the tested compounds scored in any of these assays.
mABHD4 FP: ABHD4 inhibitors, primary screen, biochemical, fluorescence polarization, mouse; (Lyso)-N-acylphosphatidylethanolamine lipase (Mus musculus), Q8VD66; purified mABHD4, FP-Rh probe fluorescence polarization; inhibition, % at 8.92 µM; 0.54% of 370,000 active;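 active = inhibition exceeding the mean over every tested compound plus 3 SD, cut at about 30% in these data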;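 also: 0% = plate median of compound wells and 100% = S159A mutant with DMSO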
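Test system: mouse ABHD4 enzyme, wild type. Reagent: FP-Rh fluorescent activity-based probe, added after compound pre-incubation. Timing: pre-incubation 45 min, probe exposure 60 min, at 25 °C. Technique: FP readout, ex 525 nm / em 598 nm. Benchmarks: high control S159A mutant with DMSO, low control median of compound wells.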
HTRA1 inh: HTRA1 serine protease inhibitors, primary screen, biochemical, fluorescence polarization, HTS; inhibition, % at 5.96 µM; Q92743; AID 504803, 2011; recombinant HTRA1, FP-rhodamine activity-based probe; 0.5% of 340,000 active; in the data active = inhibition above about 36%;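 also: 0% = enzyme with DMSO and 100% = wells lacking enzyme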
TCR-CD3 inh: inhibitors of human TCR-CD3 interaction, primary screen, biochemical, fluorescence, TAMRA-labeled TCR probe | T-cell receptor (TCR) | inhibition, % at 9.4 µM | 0.37% of 360,000 active; in the data active = inhibition above about 19%;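 also: recombinant mutant TCR 2C K166C tagged with TAMRA read by polarization; 0% = receptor in buffer alone and 100% = receptor with positive control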
PRMT1 FP inh: PRMT1 methyltransferase inhibitors, primary screen, biochemical, fluorescence polarization. AID 652257, 2013. 1.3% of 370,000 active. inhibition, % at 2.79 µM. recombinant PRMT1, activity-based probe fluorescence polarization. Protein arginine N-methyltransferase 1 (Homo sapiens), Q99873;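 active = inhibition above about 21% made by adding two undisclosed values, limit read from the data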
SIAE primary: human SIAE inhibitors, primary screen, biochemical, fluorescence polarization, FP-Rh probe, 1536-well HTS. inhibition, % at 9.66 µM. 0.69% of 370,000 active. SIAE FP-Rh probe binding;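 active = inhibition above a cutoff: mean of compounds within the control limits plus 3 SD of those, cut at about 17% in these data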;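 also: 0% = plate median of compound wells and 100% = probe without SIAE protein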
Target sequence (Q9HAT2 whole entry, looked up): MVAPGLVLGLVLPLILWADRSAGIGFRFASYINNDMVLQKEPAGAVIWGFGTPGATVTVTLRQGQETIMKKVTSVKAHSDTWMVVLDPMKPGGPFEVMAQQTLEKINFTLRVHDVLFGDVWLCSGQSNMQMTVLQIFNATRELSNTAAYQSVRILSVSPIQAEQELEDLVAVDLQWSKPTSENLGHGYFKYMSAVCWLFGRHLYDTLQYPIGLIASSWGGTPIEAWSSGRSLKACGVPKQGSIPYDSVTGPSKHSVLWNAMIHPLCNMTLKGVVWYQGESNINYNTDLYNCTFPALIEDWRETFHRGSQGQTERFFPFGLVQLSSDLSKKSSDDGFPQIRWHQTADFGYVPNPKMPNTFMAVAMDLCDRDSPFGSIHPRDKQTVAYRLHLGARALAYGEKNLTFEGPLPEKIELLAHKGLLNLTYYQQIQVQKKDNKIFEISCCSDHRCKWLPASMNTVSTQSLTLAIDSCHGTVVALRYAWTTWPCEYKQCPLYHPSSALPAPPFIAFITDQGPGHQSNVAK
PRMT1 confirm: PRMT1 methyltransferase inhibitors, confirmation, biochemical, fluorescence polarization, triplicate; 42% of 3,300 active; shares compounds with PRMT1 FP inh; inhibition, % at 2.79 µM; AID 687036, 2013; recombinant His-PRMT1, activity-based probe fluorescence polarization;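 active = mean inhibition across replicates above the hit cutoff derived for the earlier primary screen, cut at about 22% in these data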
Numbers without * were called inactive; x = no result given.

SMILES	mABHD4 FP	HTRA1 inh	TCR-CD3 inh	PRMT1 FP inh	SIAE primary	PRMT1 confirm
O=C(COC(=O)CSc1ccc([N+](=O)[O-])cc1)NCCCc1ccccc1	-3.5	-5.7	-5.9	41.9*	0.5	4.3
O=C(CCN1CCCCCC1)c1ccccc1	4.8	-3.6	0.8	-1.9	1.5	x
CCCN1CNC(=S)N(CC2CCCO2)C1 (centres undefined)	4.0	3.3	-3.5	66.5*	1.4	-4.2
Cc1cc(C)nc(SC(C(=O)O)c2ccccc2)n1 (centres undefined)	-7.4	4.2	-3.4	1.7	-3.6	x
Cc1ccc(N/C=C2/Sc3ccccc3NC2=O)cc1	-3.4	3.5	-5.2	31.2*	2.2	10.4
COc1cc(CNc2ccc3[nH]c(=O)[nH]c3c2)cc(Br)c1OCC(=O)NC(C)(C)C	13.7	13.6	-7.5	25.4*	1.9	11.8
O=c1ccc2cc(S(=O)(=O)N3CCN(c4ccccc4)CC3)ccc2[nH]1	-2.6	-4.0	-3.5	2.5	0.0	x
CC(C)(C)c1ccc(Oc2ccc(NC(=O)c3ccco3)cn2)cc1	-15.6	-38.8	1.9	29.2*	-12.0	2.9
CCCCc1c(-c2ccccc2OC)ncn1CCc1cccc(OC)c1	3.9	x	1.9	1.5	-1.2	x
COC(=O)C1=C(Nc2ccccc2NC(=O)CCCC(=O)O)CSC1	3.0	x	-5.0	-3.0	-5.8	x
O=C1C=CC(=O)N1c1ccccc1N1C(=O)C=CC1=O	-2.2	-0.4	-1.4	92.7*	-1.8	89.9*
O=C(CSc1nnc(CNC(=O)c2ccco2)o1)Nc1nc2ccccc2s1	7.4	-2.2	-5.1	56.4*	-5.8	0.3
N/C(=N\OC(=O)c1ccccc1Cl)c1cccc([N+](=O)[O-])c1	0.3	2.0	3.7	0.5	5.1	x
N#Cc1ccsc1NC(=O)CSc1nncs1	14.8	9.9	0.7	25.9*	6.6	24.0*
Cc1ccccc1C(=O)N(Cc1ccccn1)CC1CCCO1 (centres undefined)	3.2	x	x	1.5	-1.1	x
Cc1ccc(-c2nnc(SCC(=O)Nc3ccc(-c4nc5ccc(C)cc5s4)cc3)n2Cc2ccco2)cc1	-21.2	x	x	34.0*	-18.6	21.5*
Cc1cccc(-c2cccc3c4c([nH]c23)[C@@H]2C[C@H](N(C)C(=O)Nc3ccccc3)[C@H]([C@H](C)O)C(=O)N2CC4)c1	-23.0	x	x	-3.2	-1.2	x
CC(=NN1CCN(Cc2ccccc2Cl)CC1)c1ccc(O)cc1	-6.2	x	x	-7.3	-5.1	x
Cc1ccc(NC(=O)CSC(N)=O)cc1Cl	-0.5	0.3	3.3	28.4*	-13.6	89.2*
COc1cc2c(cc1OC)CN(C1CC(=O)N(c3c(C)cccc3C)C1=O)CC2 (centres undefined)	-9.9	-0.2	-6.8	31.6*	-8.0	1.3
Cc1cc(C)nc(N2N=C(C(C)(C)C)CC2=O)n1	-3.2	3.8	-9.5	41.2*	0.7	8.4
O=C(O)COc1ccccc1/C=C1\SC(=S)N(NC(=O)c2ccccc2O)C1=O	-137.9	-1.8	-11.0	17.3	-26.4	x
COC(=O)C1CCN(C2CC(=O)N(c3cc(C)cc(C)c3)C2=O)CC1 (centres undefined)	4.3	6.1	0.2	56.8*	-5.8	-2.4
COc1cccc2cc(C(=O)N3CCN(C(=O)c4ccco4)CC3)c(=O)oc12	-1.1	-2.6	-1.5	0.0	0.8	x
Cn1cccc1Cc1nnc(SCC(=O)Nc2nccs2)n1C	-0.1	3.9	9.2	5.7	2.8	x
SMILES	mABHD4 FP	HTRA1 inh	TCR-CD3 inh	PRMT1 FP inh	SIAE primary	PRMT1 confirm
CC(C)(C)OC(=O)N[C@@H](Cc1ccccc1)c1nnc(S(=O)(=O)Cc2ccccc2)o1	21.8	x	6.2	54.3*	7.5	20.7
NC(=O)SCC(=O)Nc1cccc(Cl)c1	-4.9	-6.9	4.1	73.2*	-2.8	100.7*
COc1ccc(S(=O)(=O)NCc2cccnc2)cc1NC(=O)c1ccccc1C	15.6	8.0	4.8	48.3*	-27.8	6.2
COC(=O)C1CN(Cc2cn(Cc3ccc(OC)cc3)nn2)CCS(=O)(=O)N1Cc1ccc(F)cc1 (centres undefined)	1.4	x	x	5.0	0.2	x
CC(=O)Nc1ccc(S(=O)(=O)Nc2nc3ccccc3nc2Sc2nncn2C)cc1	2.6	3.3	6.6	25.0*	-2.7	4.9
CCCCCCCCN1C(=O)N2Cc3cc(F)ccc3C2CS1(=O)=O (centres undefined)	5.2	x	x	1.7	1.7	x
O=C1C2C3C=CC(O3)C2C(=O)N1Cc1ccncc1 (centres undefined)	12.6	2.5	-2.4	42.8*	-0.2	-0.1
COc1cc(-c2c(C(=O)c3ccccc3)[nH]c(N)c2C(N)=O)ccc1O	-5.0	x	x	9.8	2.8	x
C=CCNC(=O)CN(C(=O)c1csc2ccc(Cl)cc12)c1cccc(Br)c1	2.8	x	x	-4.3	0.0	x
Cc1cc(C)c2[nH]c(=O)c(CN(Cc3cccs3)C(=S)NCc3ccco3)cc2c1	0.5	-77.2	-4.9	34.6*	-0.3	-0.2
Cc1cc(=O)[nH]c2cc(O)ccc12	0.9	2.0	2.4	-2.5	0.8	x
CCOc1cccc(C2C(C(=O)c3ccc(C)o3)=C(O)C(=O)N2c2nccs2)c1 (centres undefined)	-0.8	-4.3	-1.0	64.6*	6.1	37.8*
O=C(CCCSc1nc2ccccc2s1)Nc1nccs1	3.1	-15.6	-4.2	4.0	-1.9	x
COCCNC(=O)C1Nc2ccc(OC(F)(F)F)cc2C2C=CCC12 (centres undefined)	29.3	33.0	2.9	26.3*	13.1	7.0
S=C(Nc1ccccc1Cl)NC1CCN(Cc2ccccc2)CC1	-2.9	-0.8	3.8	25.4*	8.8	11.4
CN(C)c1cccc(/C=C2\CC3(OC(=O)c4ccc(Cl)cc4)CCCN2C3)c1 (centres undefined)	-2.8	x	x	7.3	0.9	x
CC1CCN(c2ccc(C(=O)O)cc2NS(=O)(=O)c2cccc3cccnc23)CC1	21.8	x	x	1.9	3.0	x
COc1ccc(N2CCN(C(=O)CCc3c[nH]c4ccccc34)CC2)cc1	-2.6	0.5	-7.5	1.3	10.3	x
N#Cc1ccc(CSc2nc3sc4c(c3c(=O)n2-c2ccc(Br)cc2)CCCC4)cc1	-3.1	x	x	1.6	4.9	x
CC(=O)Nc1nc(-c2ccc3c(c2)CC(C)N3C(=O)C2CC2)c(C)s1 (centres undefined)	-2.7	-6.9	4.2	1.1	4.0	x
O=S(=O)(c1ccc(Cl)s1)N1CCC(c2nc3ccccc3o2)CC1	1.4	x	x	3.6	-1.7	x
CC(=O)Nc1ccc(C(=O)/C=C/c2ccco2)cc1	-5.0	10.7	-5.0	36.5*	3.8	27.1*
CCC(=O)N1CCc2cc(Br)c(S(=O)(=O)N3CCC(C(=O)NC(C)(C)C)CC3)cc21	-1.8	x	x	1.4	12.5	x
Cc1ccc2[nH]c3ccccc3c(=O)c2c1	8.8	-1.5	-7.7	2.9	-2.2	x
CCc1c2c3n4c1CCC[C@@H]4C[C@@H]3O[Si](C(C)C)(C(C)C)OC(C)C2=O (some centres undefined)	7.6	x	x	-2.6	8.7	x
